Measured values published in ChEMBL document CHEMBL4732237, “Discovery of 4-alkoxy-2-aryl-6,7-dimethoxyquinolines as a new class of topoisomerase I inhibitors endowed with potent in vitro anticancer activity” (2021).

Tested on: SK-MEL-5
Assay: Growth inhibition of human SK-MEL-5 cells at 10 uM incubated for 48 hrs by sulforhodamine B assay relative to control
Type: functional
Conditions: read-out: GI
Outline: (§1)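 NCI one-dose screen. Cells grown in RPMI 1640 with 5% FBS and 2 mM L-glutamine, plated and incubated 24 h at 37 °C, 5% CO2. DMSO-dissolved drug added, then 48 h further incubation. Adherent cells fixed with cold TCA, suspension cells fixed after settling. Stained with 0.4% SRB, absorbance read at 515 nm. Reported as percent growth relative to no-drug control and time-zero cell number.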

| Structure (SMILES) | inhibition of growth at 10 µM [%] |
| --- | --- |
| COc1cc2nc(-c3ccc(Cl)cc3)cc(OCCCN3CCOCC3)c2cc1OC | 62 |

Tested on: UACC-62
Assay: Growth inhibition of human UACC-62 cells at 10 uM incubated for 48 hrs by sulforhodamine B assay relative to control
Type: functional
Conditions: read-out: GI
Outline: (§2)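 NCI one-dose screen across a 59-line panel. Cells were grown in RPMI 1640 with 5% FBS and 2 mM L-glutamine, plated and pre-incubated 24 h, then exposed to drug for 48 h at 37 °C, 5% CO2. Adherent cells were fixed with cold TCA (10% final), stained with 0.4% SRB in 1% acetic acid and read at 515 nm. Result is percent growth relative to no-drug control and time-zero cell count.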

| Structure (SMILES) | inhibition of growth at 10 µM [%] |
| --- | --- |
| COc1cc2nc(-c3ccc(Cl)cc3)cc(OCCCN3CCOCC3)c2cc1OC | 62 |

Tested on: SK-MEL-2
Assay: Growth inhibition of human SK-MEL-2 cells at 10 uM incubated for 48 hrs by sulforhodamine B assay relative to control
Type: functional
Conditions: read-out: GI
Outline: as §1

| Structure (SMILES) | inhibition of growth at 10 µM [%] |
| --- | --- |
| COc1cc2nc(-c3ccc(Cl)cc3)cc(OCCCN3CCOCC3)c2cc1OC | 62 |

Tested on: SN12C
Assay: Growth inhibition of human SN12C cells at 10 uM incubated for 48 hrs by sulforhodamine B assay relative to control
Type: functional
Conditions: read-out: GI
Outline: as §1

| Structure (SMILES) | inhibition of growth at 10 µM [%] |
| --- | --- |
| COc1cc2nc(-c3ccc(Cl)cc3)cc(OCCCN3CCOCC3)c2cc1OC | 62 |

Tested on: KM12
Assay: Growth inhibition of human KM12 cells at 10 uM incubated for 48 hrs by sulforhodamine B assay relative to control
Type: functional
Conditions: read-out: GI
Outline: (§3)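 NCI-60 single-dose screen. Cells were grown in RPMI 1640 with 5% FBS and 2 mM L-glutamine and plated 24 h before drug addition. Compound was added at one concentration in DMSO-derived medium and incubated for 48 h at 37 °C in 5% CO2. Read-out was SRB protein stain at 515 nm. Result is percent growth versus the no-drug control and the time-zero cell count; values below 0 indicate lethality.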

| Structure (SMILES) | inhibition of growth at 10 µM [%] |
| --- | --- |
| COc1cc2nc(-c3ccc(Cl)cc3)cc(OCCCN3CCOCC3)c2cc1OC | 62 |

Tested on: T47D
Assay: Growth inhibition of human T47D cells at 10 uM incubated for 48 hrs by sulforhodamine B assay relative to control
Type: functional
Conditions: read-out: GI
Outline: as §2

| Structure (SMILES) | inhibition of growth at 10 µM [%] |
| --- | --- |
| COc1cc2nc(-c3ccc(Cl)cc3)cc(OCCCN3CCOCC3)c2cc1OC | 62 |

Tested on: UACC-257
Assay: Growth inhibition of human UACC-257 cells at 10 uM incubated for 48 hrs by sulforhodamine B assay relative to control
Type: functional
Conditions: read-out: GI
Outline: as §2

| Structure (SMILES) | inhibition of growth at 10 µM [%] |
| --- | --- |
| COc1cc2nc(-c3ccc(Cl)cc3)cc(OCCCN3CCOCC3)c2cc1OC | 62 |

Tested on: HL-60(TB)
Assay: Growth inhibition of human HL-60(TB) cells at 10 uM incubated for 48 hrs by sulforhodamine B assay relative to control
Type: functional
Conditions: read-out: GI
Outline: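 NCI-60 one-dose screen: same culture, 48 h drug exposure and SRB read-out. Reported as percent growth relative to no-drug control and to time-zero cell number; 0–100 means growth inhibition, below 0 means lethality.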

| Structure (SMILES) | inhibition of growth at 10 µM [%] |
| --- | --- |
| COc1cc2nc(-c3ccc(Cl)cc3)cc(OCCCN3CCOCC3)c2cc1OC | 62 |

Tested on: NCI-H460
Assay: Growth inhibition of human NCI-H460 cells at 10 uM incubated for 48 hrs by sulforhodamine B assay relative to control
Type: functional
Conditions: read-out: GI
Outline: as §1

| Structure (SMILES) | inhibition of growth at 10 µM [%] |
| --- | --- |
| COc1cc2nc(-c3ccc(Cl)cc3)cc(OCCCN3CCOCC3)c2cc1OC | 62 |

Tested on: NCI-H23
Assay: Growth inhibition of human NCI-H23 cells at 10 uM incubated for 48 hrs by sulforhodamine B assay relative to control
Type: functional
Conditions: read-out: GI
Outline: as §1

| Structure (SMILES) | inhibition of growth at 10 µM [%] |
| --- | --- |
| COc1cc2nc(-c3ccc(Cl)cc3)cc(OCCCN3CCOCC3)c2cc1OC | 62 |

Tested on: MDA-MB-435
Assay: Growth inhibition of human MDA-MB-435 cells at 10 uM incubated for 48 hrs by sulforhodamine B assay relative to control
Type: functional
Conditions: read-out: GI
Outline: as §3

| Structure (SMILES) | inhibition of growth at 10 µM [%] |
| --- | --- |
| COc1cc2nc(-c3ccc(Cl)cc3)cc(OCCCN3CCOCC3)c2cc1OC | 62 |

Tested on: SF-539
Assay: Growth inhibition of human SF-539 cells at 10 uM incubated for 48 hrs by sulforhodamine B assay relative to control
Type: functional
Conditions: read-out: GI
Outline: as §1

| Structure (SMILES) | inhibition of growth at 10 µM [%] |
| --- | --- |
| COc1cc2nc(-c3ccc(Cl)cc3)cc(OCCCN3CCOCC3)c2cc1OC | 62 |

Tested on: NCI-H522
Assay: Growth inhibition of human NCI-H522 cells at 10 uM incubated for 48 hrs by sulforhodamine B assay relative to control
Type: functional
Conditions: read-out: GI
Outline: as §1

| Structure (SMILES) | inhibition of growth at 10 µM [%] |
| --- | --- |
| COc1cc2nc(-c3ccc(Cl)cc3)cc(OCCCN3CCOCC3)c2cc1OC | 62 |

Tested on: OVCAR-3
Assay: Growth inhibition of human OVCAR-3 cells at 10 uM incubated for 48 hrs by sulforhodamine B assay relative to control
Type: functional
Conditions: read-out: GI
Outline: as §1

| Structure (SMILES) | inhibition of growth at 10 µM [%] |
| --- | --- |
| COc1cc2nc(-c3ccc(Cl)cc3)cc(OCCCN3CCOCC3)c2cc1OC | 62 |

Tested on: NCI-H322M
Assay: Growth inhibition of human NCI-H322M cells at 10 uM incubated for 48 hrs by sulforhodamine B assay relative to control
Type: functional
Conditions: read-out: GI
Outline: as §1

| Structure (SMILES) | inhibition of growth at 10 µM [%] |
| --- | --- |
| COc1cc2nc(-c3ccc(Cl)cc3)cc(OCCCN3CCOCC3)c2cc1OC | 62 |

Tested on: LOX IMVI
Assay: Growth inhibition of human LOX IMVI cells at 10 uM incubated for 48 hrs by sulforhodamine B assay relative to control
Type: functional
Conditions: read-out: GI
Outline: as §3

| Structure (SMILES) | inhibition of growth at 10 µM [%] |
| --- | --- |
| COc1cc2nc(-c3ccc(Cl)cc3)cc(OCCCN3CCOCC3)c2cc1OC | 62 |

Tested on: SNB-75
Assay: Growth inhibition of human SNB-75 cells at 10 uM incubated for 48 hrs by sulforhodamine B assay relative to control
Type: functional
Conditions: read-out: GI
Outline: as §1

| Structure (SMILES) | inhibition of growth at 10 µM [%] |
| --- | --- |
| COc1cc2nc(-c3ccc(Cl)cc3)cc(OCCCN3CCOCC3)c2cc1OC | 62 |

Tested on: OVCAR-4
Assay: Growth inhibition of human OVCAR-4 cells at 10 uM incubated for 48 hrs by sulforhodamine B assay relative to control
Type: functional
Conditions: read-out: GI
Outline: as §1

| Structure (SMILES) | inhibition of growth at 10 µM [%] |
| --- | --- |
| COc1cc2nc(-c3ccc(Cl)cc3)cc(OCCCN3CCOCC3)c2cc1OC | 62 |
